# Results from different studies.
# Lines come from different studies, so protocols differ.
# CDKL1: Cyclin-dependent kinase-like 1 (CDKL1, Homo sapiens, UniProt Q00532)
# ULK1: Serine/threonine-protein kinase ULK1 (ULK1, Homo sapiens, UniProt O75385)
# MAP3K11: Mitogen-activated protein kinase kinase kinase 11 (MAP3K11, Homo sapiens, UniProt Q16584)
Structure (SMILES),target,test,system,setting,endpoint,value
N#CC1c2c([nH]c3c(Cl)c(Cl)ccc23)C(=O)NC12CCCCC2 (racemic),CDKL1,"thermal stability, DSF",,10 µM,ΔTm,0.2 °C
c1cc(-c2nnc3scnn23)ccn1,"Type II inositol 1,4,5-trisphosphate 5-phosphatase (Homo sapiens, UniProt P32019)","enzyme activity, inhibitor",,,Emax,100%
Cc1cc(NC(=O)c2cccc3cc(-c4cccc5[nH]nc(N)c45)ccc23)ccc1F,"Hepatocyte growth factor receptor (MET, Homo sapiens, UniProt P08581, D1228N)","enzyme activity, inhibitor",,0.1 µM,activity vs control,120%
CN1CCc2cc(Nc3ncc(C4CC4)c(NCCCNC(=O)C4CCC4)n3)ccc2C1,ULK1,"enzyme activity, inhibitor, radiometric",,1 µM,remaining activity,1%
Cn1c2c(c3ccc(Cl)c(Cl)c31)C(C#N)C1(CCNCC1)NC2=O (racemic),CDKL1,"thermal stability, DSF",,10 µM,ΔTm,0.9 °C
Cc1ccc(NC(=O)c2ccc(C)c(C(F)(F)F)c2)cc1C#Cc1nn(C2CCC(O)CC2)c2ncnc(N)c12 (centres unmarked),"Hepatocyte growth factor receptor (MET, Homo sapiens, UniProt P08581, Y1230H)",cell-free assay,,10 µM,remaining signal,123%
CN(C)C1CCN(CC#Cc2nn(C3CCCC3)c3nc(NCc4ccccc4)ncc23)C1 (centres unmarked),"Interleukin-1 receptor-associated kinase 4 (IRAK4, Homo sapiens, UniProt Q9NWZ3)","enzyme activity, inhibitor, FRET",,10 µM,inhibition,0%
CN1CCC2(CC1)NC(=O)c1c(c3ccc(Cl)c(Cl)c3n1C)C2C#N (racemic),CDKL1,"thermal stability, DSF",,10 µM,ΔTm,0 °C
NS(=O)(=O)c1ccc(CNc2nc(Nc3cccc(NC(=O)N4CCCC4)c3)ncc2Br)cc1,MAP3K11,"enzyme activity, inhibitor, radiometric",,1 µM,remaining activity,24%
Cn1c2c(Cl)c(Cl)ccc2c2cc[nH]c(=O)c21,CDKL1,"thermal stability, DSF",,10 µM,ΔTm,-0.1 °C
O=C(NCCCNc1nc(Nc2cccc(CN3CCOCC3)c2)ncc1C1CC1)C1CCC1,ULK1,"enzyme activity, inhibitor, radiometric",,1 µM,remaining activity,9%
Nc1ncnc2occ(-c3ccc(NC(=O)Nc4cc(C(F)(F)F)ccc4F)cc3)c12,"Serine/threonine-protein kinase 36 (STK36, Homo sapiens, UniProt Q9NRP7)","cell-free assay, inhibitor",,20 µM,remaining signal,87%
CCN1CCN(Cc2ccc(NC(=O)c3ccc(C)c(Oc4ccnc5[nH]ccc45)c3)cc2C(F)(F)F)CC1,"Eukaryotic elongation factor 2 kinase (EEF2K, Homo sapiens, UniProt O00418)","target engagement in cells, inhibitor, chemoproteomics",A-375,50 nM,inhibition,-13.9%
NS(=O)(=O)c1ccc(CNc2ccnc(Nc3cccc(CN4CCOCC4)c3)n2)cc1,ULK1,"enzyme activity, inhibitor, radiometric",,1 µM,remaining activity,92%
Cc1cnc(NC2CCOCC2)nc1-n1cnc(C(=O)NC(CN)c2cc(F)cc(Cl)c2)c1 (centres unmarked),"Hepatocyte growth factor receptor (MET, Homo sapiens, UniProt P08581, Y1230C)","enzyme activity, inhibitor, radiometric",,1 µM,remaining activity,100%
Cn1c2c(c3ccccc31)C(C#N)C(C)(C)NC2=O (centres unmarked),CDKL1,"thermal stability, DSF",,10 µM,ΔTm,-0.1 °C
NS(=O)(=O)c1ccc(CNc2nc(Nc3cccc(CN4CCOCC4)c3)ncc2C2CC2)cc1,MAP3K11,"enzyme activity, inhibitor, radiometric",,1 µM,remaining activity,68%
